From ChEMBL document CHEMBL4689842, “EUbOPEN Chemogenomics Library wave 1” (2021)

System: Fibroblast
Assay: Multiplex assay against human fibroblast
Type: toxicity, cell-based
In short: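 Cells were classed with CellPathfinder machine-learning gating, first as Hoechst high-intensity objects or normal cells, then (normal cells) as healthy, pyknosed or fragmented nuclei, and finally (pyknosed cells) as mitotic or apoptotic. Staining of live cells at seeding used Hoechst33342, BioTracker Green Microtubule Cytoskeleton Dye, MitoTracker Red and Annexin V Alexa Fluor 680, with imaging on a CQ1 microscope at 37°C and 5% CO2 after compound addition. Tubulin, mitochondrial-mass and membrane-permeability phenotypes are per cents of healthy-nucleus cells.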

[1] = 12 h, 1 µM, compound concentration 1 uM, replicate 1
[2] = 12 h, 1 µM, compound concentration 1 uM, replicate 2
[3] = 12 h, 10 µM, compound concentration 10 uM, replicate 1
[4] = 12 h, 10 µM, compound concentration 10 uM, replicate 2
[5] = 24 h, 1 µM, compound concentration 1 uM, replicate 1
[6] = 24 h, 1 µM, compound concentration 1 uM, replicate 2
[7] = 24 h, 10 µM, compound concentration 10 uM, replicate 1
[8] = 24 h, 10 µM, compound concentration 10 uM, replicate 2
[9] = 48 h, 1 µM, compound concentration 1 uM, replicate 1
[10] = 48 h, 1 µM, compound concentration 1 uM, replicate 2
[11] = 48 h, 10 µM, compound concentration 10 uM, replicate 1
[12] = 48 h, 10 µM, compound concentration 10 uM, replicate 2

Structure (SMILES): CCOC(=O)c1c(C)[nH]c2ccc3c(c12)CN1CCc2cc(OC)ccc2C1O3 (stereo not drawn)
- Population Apoptotic (%) [1]: 69%
- Population Fragmented Nuclei (%) [1]: 21%
- Population Healthy Nuclei (%) [1]: 51%
- Population Hoechst High Intensity Objects (%) [1]: 8%
- Population Membrane Permeable-Phenotype (%) [1]: 8%
- Population Mitochondria Different-Phenotype (%) [1]: 23%
- Population Mitotic Cells (%) [1]: 30%
- Population Normal (%) [1]: 91%
- Population Pyknosed Nuclei (%) [1]: 26%
- Population Tubulin-Different-Phenotype (%) [1]: 43%
- Total Cell Count [1]: 150
- Population Apoptotic (%) [2]: 9%
- Population Fragmented Nuclei (%) [2]: 9%
- Population Healthy Nuclei (%) [2]: 76%
- Population Hoechst High Intensity Objects (%) [2]: 9%
- Population Membrane Permeable-Phenotype (%) [2]: 3%
- Population Mitochondria Different-Phenotype (%) [2]: 70%
- Population Mitotic Cells (%) [2]: 90%
- Population Normal (%) [2]: 90%
- Population Pyknosed Nuclei (%) [2]: 14%
- Population Tubulin-Different-Phenotype (%) [2]: 62%
- Total Cell Count [2]: 65
- Population Apoptotic (%) [3]: 82%
- Population Fragmented Nuclei (%) [3]: 18%
- Population Healthy Nuclei (%) [3]: 38%
- Population Hoechst High Intensity Objects (%) [3]: 7%
- Population Membrane Permeable-Phenotype (%) [3]: 12%
- Population Mitochondria Different-Phenotype (%) [3]: 74%
- Population Mitotic Cells (%) [3]: 17%
- Population Normal (%) [3]: 92%
- Population Pyknosed Nuclei (%) [3]: 43%
- Population Tubulin-Different-Phenotype (%) [3]: 80%
- Total Cell Count [3]: 88
- Population Apoptotic (%) [4]: 80%
- Population Fragmented Nuclei (%) [4]: 2%
- Population Healthy Nuclei (%) [4]: 75%
- Population Hoechst High Intensity Objects (%) [4]: 11%
- Population Membrane Permeable-Phenotype (%) [4]: 70%
- Population Mitochondria Different-Phenotype (%) [4]: 100%
- Population Mitotic Cells (%) [4]: 20%
- Population Normal (%) [4]: 88%
- Population Pyknosed Nuclei (%) [4]: 22%
- Population Tubulin-Different-Phenotype (%) [4]: 100%
- Total Cell Count [4]: 84
- Population Apoptotic (%) [5]: 62%
- Population Fragmented Nuclei (%) [5]: 29%
- Population Healthy Nuclei (%) [5]: 58%
- Population Hoechst High Intensity Objects (%) [5]: 13%
- Population Membrane Permeable-Phenotype (%) [5]: 13%
- Population Mitochondria Different-Phenotype (%) [5]: 13%
- Population Mitotic Cells (%) [5]: 37%
- Population Normal (%) [5]: 86%
- Population Pyknosed Nuclei (%) [5]: 12%
- Population Tubulin-Different-Phenotype (%) [5]: 48%
- Total Cell Count [5]: 152
- Population Apoptotic (%) [6]: 8%
- Population Fragmented Nuclei (%) [6]: 9%
- Population Healthy Nuclei (%) [6]: 75%
- Population Hoechst High Intensity Objects (%) [6]: 5%
- Population Membrane Permeable-Phenotype (%) [6]: 1%
- Population Mitochondria Different-Phenotype (%) [6]: 58%
- Population Mitotic Cells (%) [6]: 91%
- Population Normal (%) [6]: 94%
- Population Pyknosed Nuclei (%) [6]: 14%
- Population Tubulin-Different-Phenotype (%) [6]: 35%
- Total Cell Count [6]: 65
- Population Apoptotic (%) [7]: 70%
- Population Fragmented Nuclei (%) [7]: 27%
- Population Healthy Nuclei (%) [7]: 46%
- Population Hoechst High Intensity Objects (%) [7]: 20%
- Population Membrane Permeable-Phenotype (%) [7]: 13%
- Population Mitochondria Different-Phenotype (%) [7]: 70%
- Population Mitotic Cells (%) [7]: 30%
- Population Normal (%) [7]: 79%
- Population Pyknosed Nuclei (%) [7]: 25%
- Population Tubulin-Different-Phenotype (%) [7]: 86%
- Total Cell Count [7]: 99
- Population Apoptotic (%) [8]: 89%
- Population Fragmented Nuclei (%) [8]: 6%
- Population Healthy Nuclei (%) [8]: 52%
- Population Hoechst High Intensity Objects (%) [8]: 11%
- Population Membrane Permeable-Phenotype (%) [8]: 83%
- Population Mitochondria Different-Phenotype (%) [8]: 100%
- Population Mitotic Cells (%) [8]: 10%
- Population Normal (%) [8]: 88%
- Population Pyknosed Nuclei (%) [8]: 41%
- Population Tubulin-Different-Phenotype (%) [8]: 100%
- Total Cell Count [8]: 87
- Population Apoptotic (%) [9]: 64%
- Population Fragmented Nuclei (%) [9]: 32%
- Population Healthy Nuclei (%) [9]: 54%
- Population Hoechst High Intensity Objects (%) [9]: 14%
- Population Membrane Permeable-Phenotype (%) [9]: 9%
- Population Mitochondria Different-Phenotype (%) [9]: 9%
- Population Mitotic Cells (%) [9]: 35%
- Population Normal (%) [9]: 85%
- Population Pyknosed Nuclei (%) [9]: 12%
- Population Tubulin-Different-Phenotype (%) [9]: 47%
- Total Cell Count [9]: 155
- Population Apoptotic (%) [10]: 100%
- Population Fragmented Nuclei (%) [10]: 33%
- Population Healthy Nuclei (%) [10]: 66%
- Population Hoechst High Intensity Objects (%) [10]: 11%
- Population Membrane Permeable-Phenotype (%) [10]: 6%
- Population Mitochondria Different-Phenotype (%) [10]: 3%
- Population Mitotic Cells (%) [10]: 0%
- Population Normal (%) [10]: 88%
- Population Pyknosed Nuclei (%) [10]: 0%
- Total Cell Count [10]: 185
- Population Apoptotic (%) [11]: 90%
- Population Fragmented Nuclei (%) [11]: 36%
- Population Healthy Nuclei (%) [11]: 50%
- Population Hoechst High Intensity Objects (%) [11]: 28%
- Population Membrane Permeable-Phenotype (%) [11]: 10%
- Population Mitochondria Different-Phenotype (%) [11]: 82%
- Population Mitotic Cells (%) [11]: 10%
- Population Normal (%) [11]: 71%
- Population Pyknosed Nuclei (%) [11]: 12%
- Population Tubulin-Different-Phenotype (%) [11]: 84%
- Total Cell Count [11]: 108
- Population Apoptotic (%) [12]: 66%
- Population Fragmented Nuclei (%) [12]: 46%
- Population Healthy Nuclei (%) [12]: 51%
- Population Hoechst High Intensity Objects (%) [12]: 25%
- Population Membrane Permeable-Phenotype (%) [12]: 0%
- Population Mitochondria Different-Phenotype (%) [12]: 74%
- Population Mitotic Cells (%) [12]: 33%
- Population Normal (%) [12]: 74%
- Population Pyknosed Nuclei (%) [12]: 1%
- Population Tubulin-Different-Phenotype (%) [12]: 89%
- Total Cell Count [12]: 223

Structure (SMILES): COc1ccc(S(=O)(=O)N(CCO)c2ccccc2CN(C)C/C=C/c2ccc(Cl)cc2)cc1.O=P(O)(O)O
- Population Fragmented Nuclei (%) [1]: 35%
- Population Healthy Nuclei (%) [1]: 51%
- Population Hoechst High Intensity Objects (%) [1]: 16%
- Population Membrane Permeable-Phenotype (%) [1]: 12%
- Population Mitochondria Different-Phenotype (%) [1]: 29%
- Population Mitotic Cells (%) [1]: 19%
- Population Normal (%) [1]: 83%
- Population Pyknosed Nuclei (%) [1]: 13%
- Population Tubulin-Different-Phenotype (%) [1]: 86%
- Total Cell Count [1]: 278
- Population Apoptotic (%) [2]: 80%
- Population Fragmented Nuclei (%) [2]: 56%
- Population Healthy Nuclei (%) [2]: 33%
- Population Hoechst High Intensity Objects (%) [2]: 33%
- Population Membrane Permeable-Phenotype (%) [2]: 11%
- Population Mitochondria Different-Phenotype (%) [2]: 88%
- Population Mitotic Cells (%) [2]: 20%
- Population Normal (%) [2]: 66%
- Population Pyknosed Nuclei (%) [2]: 9%
- Population Tubulin-Different-Phenotype (%) [2]: 94%
- Total Cell Count [2]: 77
- Population Apoptotic (%) [3]: 75%
- Population Fragmented Nuclei (%) [3]: 32%
- Population Healthy Nuclei (%) [3]: 55%
- Population Hoechst High Intensity Objects (%) [3]: 10%
- Population Membrane Permeable-Phenotype (%) [3]: 14%
- Population Mitochondria Different-Phenotype (%) [3]: 5%
- Population Mitotic Cells (%) [3]: 25%
- Population Normal (%) [3]: 89%
- Population Pyknosed Nuclei (%) [3]: 12%
- Population Tubulin-Different-Phenotype (%) [3]: 19%
- Total Cell Count [3]: 179
- Population Apoptotic (%) [4]: 50%
- Population Fragmented Nuclei (%) [4]: 61%
- Population Healthy Nuclei (%) [4]: 34%
- Population Hoechst High Intensity Objects (%) [4]: 44%
- Population Membrane Permeable-Phenotype (%) [4]: 22%
- Population Mitochondria Different-Phenotype (%) [4]: 22%
- Population Mitotic Cells (%) [4]: 50%
- Population Normal (%) [4]: 55%
- Population Pyknosed Nuclei (%) [4]: 3%
- Population Tubulin-Different-Phenotype (%) [4]: 55%
- Total Cell Count [4]: 94
- Population Apoptotic (%) [5]: 80%
- Population Fragmented Nuclei (%) [5]: 34%
- Population Healthy Nuclei (%) [5]: 55%
- Population Hoechst High Intensity Objects (%) [5]: 23%
- Population Membrane Permeable-Phenotype (%) [5]: 5%
- Population Mitochondria Different-Phenotype (%) [5]: 79%
- Population Mitotic Cells (%) [5]: 20%
- Population Normal (%) [5]: 76%
- Population Pyknosed Nuclei (%) [5]: 9%
- Population Tubulin-Different-Phenotype (%) [5]: 90%
- Total Cell Count [5]: 264
- Population Apoptotic (%) [6]: 100%
- Population Fragmented Nuclei (%) [6]: 48%
- Population Healthy Nuclei (%) [6]: 38%
- Population Hoechst High Intensity Objects (%) [6]: 37%
- Population Membrane Permeable-Phenotype (%) [6]: 0%
- Population Mitochondria Different-Phenotype (%) [6]: 100%
- Population Mitotic Cells (%) [6]: 0%
- Population Normal (%) [6]: 62%
- Population Pyknosed Nuclei (%) [6]: 12%
- Population Tubulin-Different-Phenotype (%) [6]: 88%
- Total Cell Count [6]: 75
- Population Apoptotic (%) [7]: 69%
- Population Fragmented Nuclei (%) [7]: 33%
- Population Healthy Nuclei (%) [7]: 52%
- Population Hoechst High Intensity Objects (%) [7]: 14%
- Population Membrane Permeable-Phenotype (%) [7]: 8%
- Population Mitochondria Different-Phenotype (%) [7]: 3%
- Population Mitotic Cells (%) [7]: 30%
- Population Normal (%) [7]: 85%
- Population Pyknosed Nuclei (%) [7]: 14%
- Population Tubulin-Different-Phenotype (%) [7]: 14%
- Total Cell Count [7]: 186
- Population Apoptotic (%) [8]: 75%
- Population Fragmented Nuclei (%) [8]: 71%
- Population Healthy Nuclei (%) [8]: 20%
- Population Hoechst High Intensity Objects (%) [8]: 44%
- Population Membrane Permeable-Phenotype (%) [8]: 18%
- Population Mitochondria Different-Phenotype (%) [8]: 18%
- Population Mitotic Cells (%) [8]: 25%
- Population Normal (%) [8]: 55%
- Population Pyknosed Nuclei (%) [8]: 7%
- Population Tubulin-Different-Phenotype (%) [8]: 36%
- Total Cell Count [8]: 95
